3 compounds from ChEMBL document CHEMBL1137737, “Synthesis, antimicrobial and cytotoxic activities of 1,3,4-oxadiazoles, 1,3,4-thiadiazoles and 1,2,4-triazoles” (Eur J Med Chem, 2009) can be followed below.

In general, MIC refers to the smallest concentration in the dilution series that meets the test's criterion for growth inhibition. A lower MIC goes with greater potency.

≈ marks a conversion by molar mass, not a printed value.

Type in all cases: functional
Assay [1] relates to Bacillus subtilis. The assay can be described thus: Antibacterial activity against Bacillus subtilis NCIM 2063 at 100 ug/disk after 24 hrs by agar disc-diffusion method. As to conditions: NCIM 2063, 24 h, read-out: DIZ. In outline: (§1)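 Sterile 6 mm filter-paper discs are soaked in compound solution in DMSO and placed on nutrient agar plates already inoculated with each organism. Plates are incubated at 37 °C. The diameter of the growth-inhibition zone is read after 24 h for bacteria and after 48 h for fungi.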

Assay [2] concerns Aspergillus niger. The assay can be described thus: Antifungal activity against Aspergillus niger NCIM 596 at 100 ug/disk after 48 hrs by agar disc-diffusion method. As to conditions: NCIM 596, 48 h, read-out: DIZ. In outline:
as §1
On the technique in general: Agar diffusion results depend on both activity and mobility in agar.

Assay [3] deals with Klebsiella pneumoniae. The assay can be described thus: Antibacterial activity against Klebsiella pneumoniae NCIM 2957 at 100 ug/disk after 24 hrs by agar disc-diffusion method. As to conditions: NCIM 2957, 24 h, read-out: DIZ. An outline of the steps: as §1
Assay [4] has as its system Staphylococcus aureus. Put plainly: Antibacterial activity against Staphylococcus aureus NCIM 5021 after 24 hrs by microdilution susceptibility method. As to conditions: NCIM 5021, 24 h. In outline: (§2)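 This is a microdilution susceptibility test. Organism suspensions are inoculated into wells holding the dilution series, then incubated at 36 °C for 24 h (bacteria) or 48 h (fungi). MIC is the lowest concentration giving no turbidity, i.e. complete inhibition of visible growth.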

The subject of assay [5] is Bacillus subtilis. Put plainly: Antibacterial activity against Bacillus subtilis NCIM 2063 after 24 hrs by microdilution susceptibility method. As to conditions: NCIM 2063, 24 h. An outline of the steps:
as §2

For assay [6], the system named is Klebsiella pneumoniae. The assay can be described thus: Antibacterial activity against Klebsiella pneumoniae NCIM 2957 after 24 hrs by microdilution susceptibility method. As to conditions: NCIM 2957, 24 h. In outline:
as §2

For assay [7], the system named is Fusarium solani. Put plainly: Antifungal activity against Fusarium solani NCIM 1330 after 48 hrs by microdilution susceptibility method. As to conditions: NCIM 1330, 48 h. An outline of the steps: as §2
For orientation: Broth dilution looks for growth in wells or tubes with falling amounts of substance.

Assay [8] has as its system Proteus vulgaris. The assay can be described thus: Antibacterial activity against Proteus vulgaris NCIM 2027 after 24 hrs by microdilution susceptibility method. As to conditions: NCIM 2027, 24 h. An outline of the steps:
as §2

Assay [9] relates to Fusarium solani. Put plainly: Antifungal activity against Fusarium solani NCIM 1330 at 200 ug/disk after 48 hrs by agar disc-diffusion method. As to conditions: NCIM 1330, 48 h, read-out: DIZ. In outline: as §1
Assay [10] deals with Staphylococcus aureus. Put plainly: Antibacterial activity against Staphylococcus aureus NCIM 5021 at 100 ug/disk after 24 hrs by agar disc-diffusion method. As to conditions: NCIM 5021, 24 h, read-out: DIZ. In outline: as §1
Assay [11] deals with Bacillus subtilis. The assay can be described thus: Antibacterial activity against Bacillus subtilis NCIM 2063 at 200 ug/disk after 24 hrs by agar disc-diffusion method. As to conditions: NCIM 2063, 24 h, read-out: DIZ. An outline of the steps: as §1
For assay [12], the system named is Aspergillus niger. The assay can be described thus: Antifungal activity against Aspergillus niger NCIM 596 at 200 ug/disk after 48 hrs by agar disc-diffusion method. As to conditions: NCIM 596, 48 h, read-out: DIZ. In outline:
as §1

Assay [13] deals with Klebsiella pneumoniae. Put plainly: Antibacterial activity against Klebsiella pneumoniae NCIM 2957 at 200 ug/disk after 24 hrs by agar disc-diffusion method. As to conditions: NCIM 2957, 24 h, read-out: DIZ. An outline of the steps:
as §1

Assay [14] concerns Proteus vulgaris. The assay can be described thus: Antibacterial activity against Proteus vulgaris NCIM 2027 at 200 ug/disk after 24 hrs by agar disc-diffusion method. As to conditions: NCIM 2027, 24 h, read-out: DIZ. In outline: as §1
Assay [15] deals with Fusarium solani. Put plainly: Antifungal activity against Fusarium solani NCIM 1330 at 100 ug/disk after 48 hrs by agar disc-diffusion method. As to conditions: NCIM 1330, 48 h, read-out: DIZ. An outline of the steps: as §1
Assay [16] has as its system Proteus vulgaris. The assay can be described thus: Antibacterial activity against Proteus vulgaris NCIM 2027 at 100 ug/disk after 24 hrs by agar disc-diffusion method. As to conditions: NCIM 2027, 24 h, read-out: DIZ. In outline:
as §1

Assay [17] relates to Curvularia lunata. The assay can be described thus: Antifungal activity against Curvularia lunata NCIM 716 at 100 ug/disk after 48 hrs by agar disc-diffusion method. As to conditions: NCIM 716, 48 h, read-out: DIZ. In outline:
as §1

In assay [18] the test system is Curvularia lunata. The assay can be described thus: Antifungal activity against Curvularia lunata NCIM 716 at 200 ug/disk after 48 hrs by agar disc-diffusion method. As to conditions: NCIM 716, 48 h, read-out: DIZ. An outline of the steps:
as §1

The subject of assay [19] is Aspergillus niger. Put plainly: Antifungal activity against Aspergillus niger NCIM 596 after 48 hrs by microdilution susceptibility method. As to conditions: NCIM 596, 48 h. In outline: as §2
Assay [20] relates to Curvularia lunata. The assay can be described thus: Antifungal activity against Curvularia lunata NCIM 716 after 48 hrs by microdilution susceptibility method. As to conditions: NCIM 716, 48 h. An outline of the steps: as §2
Assay [21] deals with Staphylococcus aureus. The assay can be described thus: Antibacterial activity against Staphylococcus aureus NCIM 5021 at 200 ug/disk after 24 hrs by agar disc-diffusion method. As to conditions: NCIM 5021, 24 h, read-out: DIZ. In outline: as §1

With `Nn1c(CS(=O)(=O)c2ccc(Cl)cc2)nnc1-c1ccccc1Cl`, the zone of inhibition at 100 µg/disc in the assay with Bacillus subtilis [1] was 16 mm; in the assay on Aspergillus niger [2], 20 mm; in the assay with Klebsiella pneumoniae [3], 18 mm; in the assay with Staphylococcus aureus [10], 19 mm; with Fusarium solani [15], 24 mm; in the assay on Proteus vulgaris [16], 19 mm. Besides, in the assay on Curvularia lunata [17], the zone of inhibition at 100 µg/disc is 23 mm. Further, the MIC in the assay with Staphylococcus aureus [4] was 400 µg/mL (≈ 1040 µM); against Bacillus subtilis [5] it was 400 µg/mL (≈ 1040 µM); against Klebsiella pneumoniae [6] it was 400 µg/mL (≈ 1040 µM); against Fusarium solani [7], 200 µg/mL (≈ 522 µM); in the assay on Proteus vulgaris [8] it was 400 µg/mL (≈ 1040 µM); in the assay on Aspergillus niger [19], 400 µg/mL (≈ 1040 µM). Besides, the MIC against Curvularia lunata [20] was found to be 200 µg/mL (≈ 522 µM). The zone of inhibition at 200 µg/disc with Fusarium solani [9] came to 27 mm; in the assay with Bacillus subtilis [11], 18 mm; in the assay with Aspergillus niger [12], 24 mm; with Klebsiella pneumoniae [13], 20 mm; with Proteus vulgaris [14], 20 mm; in the assay on Curvularia lunata [18], 25 mm. Moreover, the zone of inhibition at 200 µg/disc in the assay with Staphylococcus aureus [21] was 23 mm.

With `O=S(=O)(Cc1ccc(Cl)cc1)Cc1nnc(-c2ccccc2)s1`, the zone of inhibition at 100 µg/disc in the assay on Bacillus subtilis [1] worked out at 24 mm; in the assay with Aspergillus niger [2] it was 17 mm; in the assay on Klebsiella pneumoniae [3], 19 mm; in the assay on Staphylococcus aureus [10], 28 mm; in the assay with Fusarium solani [15], 24 mm; in the assay on Proteus vulgaris [16] it was 17 mm. In addition, the zone of inhibition at 100 µg/disc with Curvularia lunata [17] is 23 mm. Further, the MIC in the assay on Staphylococcus aureus [4] was determined as 100 µg/mL (≈ 274 µM); against Bacillus subtilis [5], 200 µg/mL (≈ 548 µM); with Klebsiella pneumoniae [6], 200 µg/mL (≈ 548 µM); against Fusarium solani [7], 200 µg/mL (≈ 548 µM); in the assay with Proteus vulgaris [8] it was 200 µg/mL (≈ 548 µM); in the assay on Aspergillus niger [19], 200 µg/mL (≈ 548 µM). Moreover, in the assay on Curvularia lunata [20], the lowest concentration to inhibit growth (MIC) was 200 µg/mL (≈ 548 µM). Also, the zone of inhibition at 200 µg/disc turned out to be 27 mm in the assay with Fusarium solani [9]; 28 mm in the assay on Bacillus subtilis [11]; 20 mm with Aspergillus niger [12]; 23 mm in the assay with Klebsiella pneumoniae [13]; 22 mm with Proteus vulgaris [14]; 25 mm in the assay with Curvularia lunata [18]. Moreover, the zone of inhibition at 200 µg/disc with Staphylococcus aureus [21] came to 30 mm.

As to `Nn1c(CS(=O)(=O)Cc2ccccc2)nnc1-c1ccccc1Cl`, the zone of inhibition at 100 µg/disc in the assay on Bacillus subtilis [1] was found to be 30 mm; in the assay on Aspergillus niger [2] it was 17 mm; in the assay on Klebsiella pneumoniae [3] it was 24 mm; in the assay on Staphylococcus aureus [10] it was 29 mm; in the assay on Fusarium solani [15], 21 mm; in the assay with Proteus vulgaris [16], 26 mm. For the same compound, the zone of inhibition at 100 µg/disc in the assay with Curvularia lunata [17] came out at 18 mm. The MIC came out at 100 µg/mL (≈ 276 µM) against Staphylococcus aureus [4]; 200 µg/mL (≈ 551 µM) in the assay on Bacillus subtilis [5]; 200 µg/mL (≈ 551 µM) against Klebsiella pneumoniae [6]; 100 µg/mL (≈ 276 µM) in the assay on Fusarium solani [7]; 200 µg/mL (≈ 551 µM) with Proteus vulgaris [8]; 100 µg/mL (≈ 276 µM) against Aspergillus niger [19]. Besides, in the assay with Curvularia lunata [20], the MIC worked out at 100 µg/mL (≈ 276 µM). In addition, the zone of inhibition at 200 µg/disc came to 23 mm in the assay on Fusarium solani [9]; 34 mm in the assay on Bacillus subtilis [11]; 21 mm in the assay on Aspergillus niger [12]; 28 mm in the assay on Klebsiella pneumoniae [13]; 29 mm in the assay with Proteus vulgaris [14]; 20 mm with Curvularia lunata [18]. In addition, the zone of inhibition at 200 µg/disc in the assay with Staphylococcus aureus [21] is 32 mm.
